Assay results: ChEMBL document CHEMBL1255513, “Synthesis and biological evaluation of indomethacin analogs possessing a N-difluoromethyl-1,2-dihydropyrid-2-one ring system: a search for novel cyclooxygenase and lipoxygenase inhibitors” (Bioorg Med Chem Lett, 2010)
Activity calls are given as the source filed them. No cut-off for these calls is given here.

Tests used:
Rattus norvegicus [1] = experiment: Antiinflammatory activity in rat assessed as inhibition of carrageenan-induced rat paw edema at 4.2 mg/kg, po after 3 hrs; type: functional
How it was run: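 Carrageenan-induced foot paw edema in rats, with the agent given orally. Read-out is % inhibition of inflammation, measured 3 h after the oral dose. Animal work followed protocols approved by the University of Alberta Health Sciences Animal Welfare Committee.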

[2] = Inhibition of potato 5-lipoxygenase by enzyme immunoassay; parameters: species or system Solanum tuberosum
[3] = molecular target: T1, Prostaglandin G/H synthase 1 (Ovis aries, UniProt P05979); experiment: Inhibition of ovine COX1 by enzyme immunoassay
T1 sequence (P05979 whole entry): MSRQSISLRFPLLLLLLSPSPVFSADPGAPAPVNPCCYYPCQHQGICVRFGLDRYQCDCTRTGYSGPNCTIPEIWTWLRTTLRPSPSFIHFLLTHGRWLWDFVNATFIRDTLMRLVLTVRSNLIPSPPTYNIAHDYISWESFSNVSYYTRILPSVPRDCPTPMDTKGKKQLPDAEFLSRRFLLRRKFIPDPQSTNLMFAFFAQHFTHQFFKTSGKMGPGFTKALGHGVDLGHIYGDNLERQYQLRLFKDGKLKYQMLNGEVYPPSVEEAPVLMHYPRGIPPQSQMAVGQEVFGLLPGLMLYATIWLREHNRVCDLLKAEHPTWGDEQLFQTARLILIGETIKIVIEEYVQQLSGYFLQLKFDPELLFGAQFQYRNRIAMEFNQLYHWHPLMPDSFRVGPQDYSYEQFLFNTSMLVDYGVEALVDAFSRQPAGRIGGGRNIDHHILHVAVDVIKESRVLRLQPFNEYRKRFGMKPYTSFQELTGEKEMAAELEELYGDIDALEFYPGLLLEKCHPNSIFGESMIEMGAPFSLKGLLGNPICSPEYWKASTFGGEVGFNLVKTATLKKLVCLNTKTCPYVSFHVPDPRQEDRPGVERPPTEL
How it was run: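 COX inhibition was measured by enzyme immunoassay kit. IC50 is the mean of two determinations, with deviation from the mean below 10%.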

[4] = molecular target: T2, Prostaglandin G/H synthase 2 (Homo sapiens, UniProt P35354); experiment: Inhibition of human recombinant COX2 by enzyme immunoassay
T2 sequence (P35354 whole entry): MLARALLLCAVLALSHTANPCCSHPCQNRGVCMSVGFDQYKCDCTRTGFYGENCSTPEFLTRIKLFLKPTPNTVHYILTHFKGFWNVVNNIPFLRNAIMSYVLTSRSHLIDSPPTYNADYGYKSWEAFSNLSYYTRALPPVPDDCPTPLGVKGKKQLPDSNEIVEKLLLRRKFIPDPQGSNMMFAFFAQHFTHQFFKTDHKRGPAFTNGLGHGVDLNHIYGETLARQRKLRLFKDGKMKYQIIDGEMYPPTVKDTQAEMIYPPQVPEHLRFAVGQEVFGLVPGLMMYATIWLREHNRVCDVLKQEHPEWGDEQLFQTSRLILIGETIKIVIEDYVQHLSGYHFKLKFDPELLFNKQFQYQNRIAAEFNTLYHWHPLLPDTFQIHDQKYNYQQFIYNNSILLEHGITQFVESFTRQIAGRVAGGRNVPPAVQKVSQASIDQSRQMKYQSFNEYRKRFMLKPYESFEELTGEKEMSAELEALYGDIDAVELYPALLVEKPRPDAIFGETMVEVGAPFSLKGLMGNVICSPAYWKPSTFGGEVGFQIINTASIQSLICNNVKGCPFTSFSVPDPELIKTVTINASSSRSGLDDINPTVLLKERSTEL

Rattus norvegicus [5] = experiment: Antiinflammatory activity in rat assessed as inhibition of carrageenan-induced rat paw edema at 100 mg/kg, po after 3 hrs; type: functional
How it was run: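 Carrageenan-induced rat paw edema; test compound given orally at 100 mg/kg. Result is % inhibition of inflammation at 3 h after dosing. Protocol was approved by the University of Alberta Health Sciences Animal Welfare Committee.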

Row | SMILES | IC50 [2] | IC50 [3] | IC50 [4] | inhibition in vivo at 4.2 mg/kg (Rattus norvegicus [1]) | inhibition (Rattus norvegicus [5]) | inhibition in vivo at 100 mg/kg (Rattus norvegicus [5])
1 | COc1ccc2c(c1)c(CC(=O)O)c(C)n2C(=O)c1ccc(Cl)cc1 [INDOMETHACIN] |  |  |  | 50% |  | 
2 | COc1ccc2c(c1)c(CC(=O)O)c(C)n2C(=O)c1ccn(C(F)F)c(=O)c1 | > 100 µM | > 100 µM | > 100 µM |  |  | 25.5%

The next lines start with results.

Row | IC50 [2] | IC50 [3] | IC50 [4] | SMILES | inhibition in vivo at 4.2 mg/kg (Rattus norvegicus [1]) | inhibition (Rattus norvegicus [5]) | inhibition in vivo at 100 mg/kg (Rattus norvegicus [5])
3 | 13 µM |  |  | CC(Cc1ccc(O)c(O)c1)C(C)Cc1ccc(O)c(O)c1 (centres undefined) [NORDIHYDROGUAIARETIC ACID] |  |  | 
4 | > 100 µM | > 100 µM | 31 µM | COc1ccc2c(c1)c(CC(=O)O)c(C)n2Cc1ccn(C(F)F)c(=O)c1 |  | inactive | 
5 | > 100 µM | > 100 µM | > 100 µM | COc1ccc2c(c1)c(CC(=O)O)c(C)n2Cc1ccc(=O)n(C(F)F)c1 |  |  | 16%
